In ChEMBL document CHEMBL3414543, “Novel series of benzoquinones with high potency against 5-lipoxygenase in human polymorphonuclear leukocytes” (Eur J Med Chem, 2015):

How the values were obtained:
[1] = target: T1, Polyunsaturated fatty acid 5-lipoxygenase (Homo sapiens) (UniProt P09917); experiment: Inhibition of 5-LOX in A23187-stimulated human blood PMNL assessed as remaining activity by measuring lipoxygenase products formation at 10 uM pre-incubated for 15 mins followed by stimulation with A23187 for 10 mins by RP-HPLC based cell based assay
T1 sequence (whole entry): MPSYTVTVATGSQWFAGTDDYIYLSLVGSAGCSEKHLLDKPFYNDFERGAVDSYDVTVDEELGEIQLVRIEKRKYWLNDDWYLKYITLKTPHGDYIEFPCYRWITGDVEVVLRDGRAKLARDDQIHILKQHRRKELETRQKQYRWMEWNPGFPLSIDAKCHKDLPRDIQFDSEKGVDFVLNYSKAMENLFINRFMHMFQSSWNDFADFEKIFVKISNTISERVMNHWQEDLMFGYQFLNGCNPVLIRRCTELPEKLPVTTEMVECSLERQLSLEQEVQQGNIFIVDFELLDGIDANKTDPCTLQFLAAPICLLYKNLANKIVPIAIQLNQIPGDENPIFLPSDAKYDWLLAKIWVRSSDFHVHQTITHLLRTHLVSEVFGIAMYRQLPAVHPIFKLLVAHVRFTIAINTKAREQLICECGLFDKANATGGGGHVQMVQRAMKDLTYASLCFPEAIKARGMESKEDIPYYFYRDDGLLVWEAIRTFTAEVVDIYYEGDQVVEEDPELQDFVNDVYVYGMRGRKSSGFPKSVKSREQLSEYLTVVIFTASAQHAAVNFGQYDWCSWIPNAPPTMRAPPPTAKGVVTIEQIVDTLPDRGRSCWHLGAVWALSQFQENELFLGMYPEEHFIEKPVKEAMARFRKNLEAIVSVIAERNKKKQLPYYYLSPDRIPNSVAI
Procedure, shortened: (§1)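 Human PMNL (5 × 10⁶ in 1 ml PBS pH 7.4, 1 mg/ml glucose, 1 mM CaCl₂), preincubated 15 min at 37 °C with compound or 0.1% DMSO, then stimulated 10 min at 37 °C with A23187, with or without AA. 5-LO products measured. Values are mean ± S.E. of 3–4 independent experiments. IC₅₀ read graphically from 4–5 concentrations.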

[2] = target: T2, Polyunsaturated fatty acid 5-lipoxygenase (Homo sapiens, UniProt P09917); experiment: Inhibition of human recombinant 5-LOX expressed in Escherichia coli BL21 incubated for 10 mins in presence of arachidonic acid by RP-HPLC based cell-free assay
T2 sequence (P09917 whole entry): T1 sequence (whole entry)
Procedure, shortened: (§2)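 Recombinant human 5-LO, semi-purified from a 40,000 × g lysate supernatant on ATP-agarose, diluted in ice-cold PBS with 1 mM EDTA and 1 mM ATP. Preincubated 10 min at 4 °C with compound or 0.1% DMSO, warmed 30 s at 37 °C, then started with 2 mM CaCl₂ plus 20 µM AA. Reaction 10 min at 37 °C, stopped with cold methanol, products by RP-HPLC. IC₅₀ from 4–5 concentrations.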

[3] = target: T3, Polyunsaturated fatty acid lipoxygenase ALOX15 (Homo sapiens) (UniProt P16050); experiment: Inhibition of 15-LOX-1 in human blood PMNL assessed as remaining activity by measuring 15-HETE synthesis at 10 uM
T3 sequence (whole entry): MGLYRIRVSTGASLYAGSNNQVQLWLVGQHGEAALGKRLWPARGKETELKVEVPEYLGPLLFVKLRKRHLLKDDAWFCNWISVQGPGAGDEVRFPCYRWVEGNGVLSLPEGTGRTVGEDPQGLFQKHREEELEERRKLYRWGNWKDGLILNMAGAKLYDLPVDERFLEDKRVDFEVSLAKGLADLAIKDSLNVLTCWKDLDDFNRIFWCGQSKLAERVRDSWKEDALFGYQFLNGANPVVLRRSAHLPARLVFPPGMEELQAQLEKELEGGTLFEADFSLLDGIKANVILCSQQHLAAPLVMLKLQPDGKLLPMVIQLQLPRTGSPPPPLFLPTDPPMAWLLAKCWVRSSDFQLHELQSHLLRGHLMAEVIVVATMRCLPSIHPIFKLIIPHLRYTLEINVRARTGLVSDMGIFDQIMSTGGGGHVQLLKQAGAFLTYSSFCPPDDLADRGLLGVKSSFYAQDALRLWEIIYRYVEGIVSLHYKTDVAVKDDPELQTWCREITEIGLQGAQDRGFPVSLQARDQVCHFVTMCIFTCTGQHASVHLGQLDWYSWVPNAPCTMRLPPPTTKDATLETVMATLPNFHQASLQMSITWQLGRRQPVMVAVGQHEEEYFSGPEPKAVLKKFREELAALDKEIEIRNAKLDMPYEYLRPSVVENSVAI
Procedure, shortened: (§3)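 PMNL isolated from heparinized blood of fasted healthy donors by dextran sedimentation and Nycoprep centrifugation, with hypotonic lysis of erythrocytes. Cells at 5 × 10⁶ in 1 ml PBS pH 7.4 with 1 mg/ml glucose and 1 mM CaCl₂, preincubated 15 min at 37 °C with compound or 0.1% DMSO vehicle, then stimulated 10 min at 37 °C. 12-HETE or 15-HETE formation measured.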

[4] = target: T1, Polyunsaturated fatty acid 5-lipoxygenase (Homo sapiens); experiment: Inhibition of 5-LOX in A23187-stimulated human blood PMNL assessed as remaining activity by measuring lipoxygenase products formation at 10 uM in presence of arachidonic acid pre-incubated for 15 mins followed by stimulation with A23187 for 10 mins by RP-HPLC based cell based assay; procedure, shortened: as §1
[5] = target: T2, Polyunsaturated fatty acid 5-lipoxygenase; experiment: Inhibition of 5-LOX in A23187-stimulated human blood PMNL assessed as reduction in lipoxygenase products formation pre-incubated for 15 mins followed by stimulation with A23187 for 10 mins by RP-HPLC based cell based assay; procedure, shortened: as §1
[6] = target: T4, Polyunsaturated fatty acid lipoxygenase ALOX12 (Homo sapiens) (UniProt P18054); experiment: Inhibition of 12-LOX in human blood PMNL assessed as remaining activity by measuring 12-HETE synthesis at 10 uM; procedure, shortened: as §3
T4 sequence (whole entry): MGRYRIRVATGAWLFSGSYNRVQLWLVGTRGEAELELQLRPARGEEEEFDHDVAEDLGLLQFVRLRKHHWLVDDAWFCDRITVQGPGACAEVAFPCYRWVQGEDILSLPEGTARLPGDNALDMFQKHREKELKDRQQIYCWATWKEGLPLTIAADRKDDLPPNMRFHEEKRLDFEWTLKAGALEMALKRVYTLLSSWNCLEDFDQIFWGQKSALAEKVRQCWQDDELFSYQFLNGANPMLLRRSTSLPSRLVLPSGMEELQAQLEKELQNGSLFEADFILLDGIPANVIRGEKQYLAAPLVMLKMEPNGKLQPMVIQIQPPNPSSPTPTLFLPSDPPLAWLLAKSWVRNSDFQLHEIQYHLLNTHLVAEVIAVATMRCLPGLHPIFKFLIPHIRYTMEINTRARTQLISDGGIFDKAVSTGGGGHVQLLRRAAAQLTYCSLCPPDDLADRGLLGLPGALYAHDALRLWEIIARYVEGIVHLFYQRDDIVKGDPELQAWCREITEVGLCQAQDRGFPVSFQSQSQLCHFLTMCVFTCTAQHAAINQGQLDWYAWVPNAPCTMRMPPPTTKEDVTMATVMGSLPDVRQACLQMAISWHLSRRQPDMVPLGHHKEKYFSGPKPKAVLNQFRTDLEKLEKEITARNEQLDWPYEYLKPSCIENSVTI

[7] = target: T2, Polyunsaturated fatty acid 5-lipoxygenase; experiment: Inhibition of 5-LOX in A23187-stimulated human blood PMNL assessed as reduction in lipoxygenase products formation in presence of arachidonic acid pre-incubated for 15 mins followed by stimulation with A23187 for 10 mins by RP-HPLC based cell based assay; procedure, shortened: as §1
[8] = target: T1, Polyunsaturated fatty acid 5-lipoxygenase (Homo sapiens); experiment: Inhibition of human recombinant 5-LOX expressed in Escherichia coli BL21 assessed as remaining activity at 10 uM incubated for 10 mins in presence of arachidonic acid by RP-HPLC based cell-free assay; procedure, shortened: as §2
[9] = organism: Homo sapiens; experiment: Selectivity index, ratio of inhibition for […] in human blood PMNL to IC50 for 5-LOX in human blood PMNL
[10] = organism: Homo sapiens; experiment: Selectivity index, ratio of inhibition for 12-LOX in human blood PMNL to IC50 for 5-LOX in human blood PMNL
[11] = target: T1, Polyunsaturated fatty acid 5-lipoxygenase (Homo sapiens); experiment: Potency index, ratio of IC50 for human 5-LOX by intact cell based assay to IC50 for human 5-LOX by cell free assay
[12] = target: T2, Polyunsaturated fatty acid 5-lipoxygenase; experiment: Inhibition of human 5-LOX by cell free assay
[13] = target: T2, Polyunsaturated fatty acid 5-lipoxygenase; experiment: Inhibition of human 5-LOX by intact cell based assay

Row | Structure (SMILES) | Activity [1] | IC50 [2] | Activity [3] | Activity [4] | IC50 [5] | Activity [6] | IC50 [7] | Activity [8] | Selectivity Index [9] | Selectivity Index [10] | Ratio IC50 [11] | IC50 [12] | IC50 [13]
1 | CCCCCCC1=C(O)C(=O)C=C(O)C1=O | 134% | 4 µM | 89.8% | 79.9% | > 10 µM | 105% | > 10 µM |  |  |  |  |  | 
2 | CCCCCCCCCCCCCCCCC1=C(OC)C(=O)C=C(OC)C1=O | 80.1% | 1.6 µM | 97.8% |  | > 10 µM | 121% | 3.5 µM |  |  |  |  |  | 
3 | CCCCCCCCCCCCCCCCC1=C(O)C(=O)C=C(O)C1=O | 88% | 0.19 µM | 105% | 80.5% | > 10 µM | 117% | > 10 µM |  |  |  |  |  | 
4 | CCCCCCCCCCCCCCCC1=C(OC)C(OC)=CC(=O)C1=O | 57.6% | 0.62 µM | 115% | 66.8% | > 10 µM | 88.9% | > 10 µM |  |  |  |  |  | 
5 | CC(C)=CCC/C(C)=C/CC/C(C)=C/CC1=C(O)C(=O)C=C(O)C1=O | 85.8% | 2.5 µM | 95.2% | 66.6% | > 10 µM | 78.3% | > 10 µM |  |  |  |  |  | 
6 | CCCCCCCCCCCCCCCCC1=C(O)C(=O)C=C(OC)C1=O |  | > 10 µM | 119% |  | 1 µM | 138% | 1.1 µM | 60.1% |  |  |  |  | 
7 | CCCCCCCCCCC1=C(OC)C(OC)=CC(=O)C1=O |  | 0.13 µM | 148% |  | 0.04 µM | 133% | 0.07 µM |  | > 66 | > 66 |  |  | 
8 | CCCCCCCCC1=C(O)C(=O)C=C(O)C1=O | 53.5% | 0.38 µM | 88.9% | 80.1% | > 10 µM | 75.7% | > 10 µM |  |  |  |  |  | 
9 | CC(C)=CCC/C(C)=C/CC1=C(O)C(=O)C=C(O)C1=O | 114% | 1.8 µM | 92% | 81.9% | > 10 µM | 80.5% | > 10 µM |  |  |  |  |  | 
10 | CCCCC1=C(OC)C(OC)=CC(=O)C1=O |  | > 10 µM | 129% |  | 2.2 µM | 85.8% | 5.1 µM | 82.9% |  |  |  |  | 
11 | CCCCC1=C(O)C(=O)C=C(O)C1=O | 93.5% | > 10 µM | 82.3% | 92.8% | > 10 µM | 93.3% | > 10 µM | 65.4% |  |  |  |  | 
12 | CCCCCCCCCCCC1=C(O)C(=O)C=C(O)C1=O [EMBELIN] |  | 0.06 µM | 91.5% |  | 1.7 µM | 74.9% | 3.5 µM |  |  |  | 13 | 0.06 µM | 0.8 µM
13 | CCCCC1=C(O)C(=O)C=C(OC)C1=O | 86% | > 10 µM | 112% | 95.7% | > 10 µM | 91.2% | > 10 µM | 70.5% |  |  |  |  | 
14 | CCCCCCCCCCCCC1=C(OC)C(OC)=CC(=O)C1=O |  | 0.13 µM | 133% |  | 0.029 µM | 135% | 0.15 µM |  | > 66 | > 66 |  |  | 
15 | COC1=CC(=O)C(O)=C(C/C=C(\C)CCC=C(C)C)C1=O |  | > 10 µM | 112% | 65.9% | 4.1 µM | 101% | > 10 µM | 73.6% |  |  |  |  | 
16 | CCCCCCC1=C(O)C(=O)C=C(OC)C1=O | 68.9% | > 10 µM | 65.8% | 64.1% | > 10 µM | 44.5% | > 10 µM | 71.1% |  |  |  |  | 
17 | CCCCCCCCCCCCCC1=C(OC)C(OC)=CC(=O)C1=O |  | 0.08 µM | 137% |  | 0.12 µM | 78.5% | 0.05 µM |  | > 66 | > 66 |  |  | 
18 | CCCCCCCCCCCC1=C(OC)C(OC)=CC(=O)C1=O |  | 0.09 µM | 105% |  | 0.06 µM | 236% | 0.1 µM |  | > 66 | > 66 |  |  | 
19 | CCCCCCCCC1=C(O)C(=O)C=C(OC)C1=O | 73.5% | 3 µM | 105% | 72.9% | > 10 µM | 86.8% | > 10 µM |  |  |  |  |  | 
